Laboratory results taken from ChEMBL document CHEMBL2176963, “Design, synthesis, and biological evaluation of 3-(1H-1,2,3-triazol-1-yl)benzamide derivatives as Potent Pan Bcr-Abl inhibitors including the threonine(315)→isoleucine(315) mutant” (J Med Chem, 2012).
pIC50: −log10 of the molar value. Activity calls are given as the source filed them. The rule behind the calls is not given here.

Key:
[1] = Cell cycle arrest in mouse BA/F3 cells expressing Bcr-Abl T315I mutant assessed as accumulation at G0/G1 phase using propidium iodide staining by FACS analysis; assay type: functional, cell-based; conditions: BaF3
K562 [2] = assay: Cell cycle arrest in human K562 cells expressing wild type Bcr-Abl assessed as accumulation at G0/G1 phase using propidium iodide staining by FACS analysis; assay type: functional, cell-based
BaF3 [3] = assay: Induction of apoptosis in mouse BA/F3 cells expressing Bcr-Abl T315I mutant using annexin-V-FITC and 7-AAD staining by flow cytometer; assay type: functional, cell-based
K562 [4] = assay: Induction of apoptosis in human K562 cells expressing wild type Bcr-Abl using annexin-V-FITC and 7-AAD staining by flow cytometer; assay type: functional, cell-based
[5] = Antiproliferative activity against mouse BA/F3 cells after 72 hrs by CCK-8 assay; conditions: BaF3, 72 h
[6] = Antiproliferative activity against mouse BA/F3 cells expressing Bcr-Abl G250E mutant after 72 hrs by CCK-8 assay; conditions: BaF3, 72 h
[7] = Antiproliferative activity against mouse BA/F3 cells expressing Bcr-Abl Y253F mutant after 72 hrs by CCK-8 assay; conditions: BaF3, 72 h
[8] = Antiproliferative activity against mouse BA/F3 cells expressing Bcr-Abl H396R mutant after 72 hrs by CCK-8 assay; conditions: BaF3, 72 h
[9] = Antiproliferative activity against mouse BA/F3 cells expressing Bcr-Abl F359V mutant after 72 hrs by CCK-8 assay; conditions: BaF3, 72 h
[10] = Antiproliferative activity against mouse BA/F3 cells expressing Bcr-Abl E255V mutant after 72 hrs by CCK-8 assay; conditions: BaF3, 72 h
[11] = Antiproliferative activity against mouse BA/F3 cells expressing Bcr-Abl E255K mutant after 72 hrs by CCK-8 assay; conditions: BaF3, 72 h
[12] = Antiproliferative activity against mouse BA/F3 cells expressing Bcr-Abl H396P mutant after 72 hrs by CCK-8 assay; conditions: BaF3, 72 h
[13] = Antiproliferative activity against mouse BA/F3 cells expressing Bcr-Abl M244V mutant after 72 hrs by CCK-8 assay; conditions: BaF3, 72 h
[14] = Antiproliferative activity against mouse BA/F3 cells expressing Bcr-Abl E355G mutant after 72 hrs by CCK-8 assay; conditions: BaF3, 72 h
[15] = Antiproliferative activity against mouse BA/F3 cells expressing Bcr-Abl Y253H mutant after 72 hrs by CCK-8 assay; conditions: BaF3, 72 h
[16] = Antiproliferative activity against mouse BA/F3 cells expressing Bcr-Abl Q252H mutant after 72 hrs by CCK-8 assay; conditions: BaF3, 72 h
[17] = Antiproliferative activity against mouse BA/F3 cells expressing Bcr-Abl F486S mutant after 72 hrs by CCK-8 assay; conditions: BaF3, 72 h
[18] = Antiproliferative activity against mouse BA/F3 cells expressing Bcr-Abl M351T mutant after 72 hrs by CCK-8 assay; conditions: BaF3, 72 h
BaF3 [19] = assay: Effect on STAT5 protein level in mouse BA/F3 cells expressing Bcr-Abl T315I mutant by Western blot analysis; assay type: functional, cell-based
How it was run: (§1)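 K562 or Ba/F3 Bcr-Abl T315I cells were treated with graded concentrations, lysed in 1× SDS sample buffer, sonicated and boiled. Lysates were run on 8−12% SDS-PAGE and transferred to PVDF. Membranes were blocked in TBS with 0.1% Tween-20 and 5% nonfat milk, then probed with primary antibody and HRP-conjugated secondary. Blots shown represent three independent experiments.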

BaF3 [20] = assay: Effect on CrkL protein level in mouse BA/F3 cells expressing Bcr-Abl T315I mutant by Western blot analysis; assay type: functional, cell-based; how it was run: as §1
BaF3 [21] = assay: Effect on Bcr-Abl T315I mutant protein level in mouse BA/F3 cells by Western blot analysis; assay type: functional, cell-based; how it was run: as §1
[22] = tested on: Tyrosine-protein kinase ABL1 (Mus musculus), P00520 [T315I]; assay: Inhibition of Bcr-Abl T315I mutant-mediated STAT5 phosphorylation in mouse BA/F3 cells by Western blot analysis; assay type: cell-based; conditions: BaF3; how it was run: as §1
Chain of Tyrosine-protein kinase ABL1 (Mus musculus), P00520 [T315I] (P00520 whole entry T315I): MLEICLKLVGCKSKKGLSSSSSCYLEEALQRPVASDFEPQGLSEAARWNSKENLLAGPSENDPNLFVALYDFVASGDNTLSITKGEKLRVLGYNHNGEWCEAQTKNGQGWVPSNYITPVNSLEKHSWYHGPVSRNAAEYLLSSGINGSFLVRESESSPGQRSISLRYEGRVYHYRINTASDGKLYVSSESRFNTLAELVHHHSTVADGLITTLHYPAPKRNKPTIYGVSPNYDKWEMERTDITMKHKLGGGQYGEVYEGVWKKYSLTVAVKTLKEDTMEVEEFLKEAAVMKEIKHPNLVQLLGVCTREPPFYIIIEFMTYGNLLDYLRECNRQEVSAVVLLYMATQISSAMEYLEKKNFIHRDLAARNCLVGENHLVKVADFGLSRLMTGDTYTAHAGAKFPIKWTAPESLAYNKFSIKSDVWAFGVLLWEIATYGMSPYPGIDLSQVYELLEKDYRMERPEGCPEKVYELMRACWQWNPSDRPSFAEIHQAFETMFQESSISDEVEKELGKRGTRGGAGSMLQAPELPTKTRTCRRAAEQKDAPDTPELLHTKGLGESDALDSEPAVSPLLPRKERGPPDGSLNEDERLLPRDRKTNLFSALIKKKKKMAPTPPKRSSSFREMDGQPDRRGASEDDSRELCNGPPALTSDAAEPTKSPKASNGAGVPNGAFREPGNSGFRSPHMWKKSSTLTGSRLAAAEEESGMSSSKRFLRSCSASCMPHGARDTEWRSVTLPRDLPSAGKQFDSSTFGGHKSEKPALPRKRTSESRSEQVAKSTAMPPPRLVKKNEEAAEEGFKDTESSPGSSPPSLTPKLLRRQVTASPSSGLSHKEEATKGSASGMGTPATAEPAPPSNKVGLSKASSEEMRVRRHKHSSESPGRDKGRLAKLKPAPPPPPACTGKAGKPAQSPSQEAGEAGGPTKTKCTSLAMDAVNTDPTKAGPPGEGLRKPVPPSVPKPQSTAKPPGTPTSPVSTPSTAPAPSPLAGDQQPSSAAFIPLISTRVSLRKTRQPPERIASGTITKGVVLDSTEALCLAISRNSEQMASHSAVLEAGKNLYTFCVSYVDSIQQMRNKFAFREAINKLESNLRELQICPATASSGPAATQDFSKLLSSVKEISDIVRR

[23] = tested on: Tyrosine-protein kinase ABL1 (Mus musculus), P00520 [T315I]; assay: Inhibition of Bcr-Abl T315I mutant-mediated CrkL phosphorylation in mouse BA/F3 cells by Western blot analysis; assay type: cell-based; conditions: BaF3; how it was run: as §1
K562 [24] = assay: Effect on STAT5 protein level in human K562 cells expressing wild type Bcr-Abl by Western blot analysis; assay type: functional, cell-based; how it was run: as §1
K562 [25] = assay: Effect on CrkL protein level in human K562 cells expressing wild type Bcr-Abl by Western blot analysis; assay type: functional, cell-based; how it was run: as §1
K562 [26] = assay: Effect on wild type Bcr-Abl protein level in human K562 cells by Western blot analysis; assay type: functional, cell-based; how it was run: as §1
[27] = tested on: Tyrosine-protein kinase ABL1 (Mus musculus), P00520 [T315I]; assay: Inhibition of Bcr-Abl T315I mutant phosphorylation in mouse BA/F3 cells by Western blot analysis; assay type: cell-based; conditions: BaF3; how it was run: as §1
[28] = Antiproliferative activity against mouse BA/F3 cells expressing wild type Bcr-Abl after 72 hrs by CCK-8 assay; conditions: BaF3, 72 h
K562 [29] = assay: Antiproliferative activity against human K562 cells expressing wild type Bcr-Abl after 72 hrs by CCK-8 assay; conditions: K562, 72 h
K562 [30] = assay: Antiproliferative activity against imatinib-resistant human K562 cells expressing Bcr-Abl Q252H mutant after 72 hrs by CCK-8 assay; conditions: K562, 72 h
[31] = Antiproliferative activity against human KU812 cells expressing wild type Bcr-Abl after 72 hrs by CCK-8 assay; conditions: KU812, 72 h
cells = conditions: Mus musculus, BaF3, 72 h

SMILES | Activity [1] | Activity (K562 [2]) | Activity (BaF3 [3]) | Activity (K562 [4]) | pIC50 [5] | pIC50 [6] | pIC50 [7] | pIC50 [8] | pIC50 [9] | pIC50 [10] | pIC50 [11] | pIC50 [12] | pIC50 [13] | pIC50 [14] | pIC50 [15] | pIC50 [16] | pIC50 [17] | pIC50 [18] | pIC50 [28] | pIC50 (cells) | other results
Cc1ccc(C(=O)Nc2ccc(CN3CCN(C)CC3)c(C(F)(F)F)c2)cc1-n1cc(-c2cnc3[nH]ncc3c2)nn1 | Active | Active | Active | Active | 6.38 | 8.78 | 9.46 | 8.43 | 8.84 | 8.53 | 8.51 | 9.55 | 9.92 | 9.43 | 8.79 | 8.26 | 8.84 | 9.40 | 8.61 | 7.86 | Activity (BaF3 [19]): inactive; Activity (BaF3 [20]): inactive; Activity (BaF3 [21]): inactive; inhibition [22]: Active; inhibition [23]: Active; Activity (K562 [24]): inactive; Activity (K562 [25]): inactive; Activity (K562 [26]): inactive; inhibition [27]: Dose-dependent effect; pIC50 (K562 [29]): 9.40; pIC50 (K562 [30]): 8.26; pIC50 [31]: 9.96
Cc1cn(-c2cc(NC(=O)c3ccc(C)c(Nc4nccc(-c5cccnc5)n4)c3)cc(C(F)(F)F)c2)cn1 [NILOTINIB] |  |  |  |  | 4.39 | 7.41 | 7.22 | 7.06 | 6.80 | 6.33 | 6.53 | 8.20 | 8.81 | 8.08 | 6.50 | 6.82 | 7.68 | 7.99 | 7.19 | 6.11 | 
CN1CCN(Cc2ccc(NC(=O)c3ccc(Cl)c(-n4cc(-c5cnc6[nH]ncc6c5)nn4)c3)cc2C(F)(F)F)CC1 | Active | Active | Active | Active | 6.43 | 8.71 | 9.28 | 8.27 | 8.64 | 8.47 | 8.56 | 9.52 | 9.21 | 9.52 | 8.53 | 8.12 | 8.38 | 9.35 | 8.60 | 7.92 | Activity (BaF3 [19]): inactive; Activity (BaF3 [20]): inactive; Activity (BaF3 [21]): inactive; inhibition [22]: Active; inhibition [23]: Active; Activity (K562 [24]): inactive; Activity (K562 [25]): inactive; Activity (K562 [26]): inactive; inhibition [27]: Dose-dependent effect; pIC50 (K562 [29]): 9.37; pIC50 (K562 [30]): 8.41; pIC50 [31]: 10.10
